Data published in article PMC2947842 (Bioorganic & medicinal chemistry, 2010).
Positions of bridges follow the written chain, without caps; N, C: chain ends. Non-standard residues stand in square brackets, D forms with d. Residues, ends and D or L forms follow the SMILES beside them.

Test system: B16/F1 melanoma cells
Assay: Clonogenic cytotoxicity
Assay type: cell-based, murine
Conditions: 0.1 μM peptide, 3 h incubation at 37 °C, colonies after 6 days
Outline: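 B16/F1 cells seeded at 200 cells/well and exposed for 3 h at 37 °C in culture medium to 0.1 μM test peptide, comparator peptides, or medium alone. Washed twice with PBS and regrown in medium for 6 days. Fixed in methanol:glacial acetic acid (3:1), hematoxylin-stained, and scored by microscope; colonies over 50 cells counted as survivors. Survival normalized to untreated (100%). Unpaired Student t-test, p<0.05.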

Row | Molecule | Decrease in clonogenic survival in comparison with the untreated group [%]
1 | CC(C)[C@H](NC(=O)[C@@H]1CCCN1C(=O)[C@H](CCCNC(=N)N)NC(=O)[C@H](CS)NC(=O)[C@H](Cc1c[nH]c2ccccc12)NC(=O)[C@H](CCCNC(=N)N)NC(=O)[C@@H](Cc1ccccc1)NC(=O)[C@H](Cc1c[nH]cn1)NC(=O)[C@H](CCC(=O)O)NC(=O)[C@H](CS)NC(=O)[C@H](CS)NC(=O)[C@H](CCCNC(=N)N)NC(=O)[C@@H]1CC(=O)N[C@@H](CCCNC(=N)N)C(=O)NCC(=O)N[C@@H](CC(=O)O)C(=O)N[C@H](Cc2ccc(O)cc2)C(=O)N1)C(N)=O [RGD-Arg-(Arg^11)CCMSH] (RGD[dY]DRCCEH[dF]RWCRPV-NH2; lactam N-5; C-terminus assumed) | 62
2 | [Cys^3,4,10, D-Phe^7, Arg^11]α-MSH3-13 [(Arg^11)CCMSH] | 11
